These results are taken from article PMC9643279 (Acta Pharmaceutica Sinica. B, 2022).

Assay [1] deals with LPS-induced IL-1β, IL-6, TNFα. The note with it: cited from earlier work; for pro-inflammatory cytokine production: PKM2-targeted compounds.
The target in assay [2] is T1, PGK1 (Homo sapiens, UniProt P00558).
T1 sequence (P00558 1-417): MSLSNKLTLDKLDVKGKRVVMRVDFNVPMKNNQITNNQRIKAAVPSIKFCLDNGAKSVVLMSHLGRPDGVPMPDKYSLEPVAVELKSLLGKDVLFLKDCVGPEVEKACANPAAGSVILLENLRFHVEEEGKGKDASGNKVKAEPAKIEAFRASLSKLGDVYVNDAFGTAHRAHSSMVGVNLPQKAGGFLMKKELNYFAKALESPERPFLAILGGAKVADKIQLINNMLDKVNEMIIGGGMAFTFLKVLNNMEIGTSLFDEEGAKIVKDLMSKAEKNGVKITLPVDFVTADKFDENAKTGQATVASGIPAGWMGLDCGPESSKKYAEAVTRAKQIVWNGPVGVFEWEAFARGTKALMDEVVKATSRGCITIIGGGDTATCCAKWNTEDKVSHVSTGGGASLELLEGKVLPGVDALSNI
The assay is described as follows: Protein thermal shift assay. It is filed as binding. The note with it: Figs. S1I-J. In outline:
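Recombinant PGK1 at 3 μmol/L was mixed with 5× SYPRO Orange and test compound or DMSO in 20 μL of 50 mmol/L HEPES pH 7.4, 150 mmol/L NaCl, 1 mmol/L DTT. Fluorescence was followed during thermal melting in a real-time PCR instrument, and Tm was derived with the instrument's thermal-shift software.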

Assay [3] has as its target T1, PGK1. Briefly: Steady-state kinetic assay in the presence of gradient compound concentrations. In kind it is biochemical.
In assay [4] the target is T1, PGK1. Briefly: PGK1 and GAPDH coupled enzyme assay, IC50 determination. It is filed as biochemical. In outline:
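His-tagged PGK1 was expressed from pET28a in E. coli BL21(DE3) pLysS (0.4 mmol/L IPTG, 3 h) and nickel-purified. PGK1 at 0.4 nmol/L was preincubated with test compound (DMSO, various concentrations) for 10 min at room temperature with shaking. OD340 was read every 15 s for 15 min at 37 °C; V0 came from the first 3 min, and inhibition was expressed as % of the DMSO V0.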

The test system of assay [5] is PGK1. Conditions: read-out: IC50 (reported); reported as a PGK1 inhibitor; cited from earlier work.

On to `OCC1OC(O)CC(O)C1O` (stereo not shown) [Compound 2-DG], for which, in assay [1] (previous studies), the “LPS-induced IL-1β” value was “blocks”; the “transcription of IL-6 and TNFα” value is “unaffected”.

As for `Nc1cccc(S(=O)(=O)N2CCCN(S(=O)(=O)c3ccc4c(c3)OCCO4)CC2)c1` [DASA-58], in assay [1], the pro-inflammatory cytokine production entry is “only inhibit IL-1β production”. `CCOC(=O)c1nc2cc(Cl)c(Cl)cc2nc1N1CCCN(C(=O)CC)CC1` [LTP-10, ethyl 6,7-dichloro-3-(4-propionyl-1,4-diazepan-1-yl)quinoxaline-2-carboxylate]: the PGK1 thermal stability result in assay [2] is recorded as “stabilized”. Besides, the Ki in assay [3] (Ki, ATP competitive, varying ATP, saturating 3-PG, competitive model) stood at 2.59 ± 0.01 µM. In addition, in assay [3] (Km of ATP increases, Vmax unchanged), the “mode of inhibition versus ATP” value was “ATP competitive inhibitor”. The “mode of inhibition versus 3-PG” value in assay [3] (Vmax decreases, Km of 3-PG unchanged) is “noncompetitive inhibition”. In assay [4], this molecule displayed a half-inhibitory concentration (IC50) of 2.3 µM. `CN(C)C(=O)CCSC(SCCC(=O)O)c1cccc(/C=C/c2ccc3ccc(Cl)cc3n2)c1` (stereo not shown) [MK-571]: 25.2 µM corresponded to half-maximal inhibition in assay [4] (IC50). With `Cn1c2cc([S+](C)[O-])sc2c2cnn(Cc3cccc(N)c3)c(=O)c21` (stereo not shown) [TEPP-46], the pro-inflammatory cytokine production result in assay [1] is on record as “only inhibit IL-1β production”. `c1cc(-c2cnn3cc(-c4ccc(OCCN5CCCCC5)cc4)cnc23)ccn1` [dorsomorphin] registered an IC50 in assay [4] of 6.72 µM. In the case of `CC(C)[C@H](CO)Nc1nc(Nc2cccc(Cl)c2)c2ncn(C(C)C)c2n1` [purvalanol A], the IC50 is 2.5 µM in assay [5] and 1.96 µM in assay [4].

Usually Ki stands for the dissociation constant of the complex between target and ligand, obtained from inhibition or displacement. For orientation: IC50 means the concentration that gives 50% inhibition.
